The species named for assay [1] is Rattus norvegicus. Nature of the assay: Antiestrogenic potency was measured by inhibition of estrus in ovariectomized rats treated with 17-beta-estradiol at a dose of 5 mg. The class given is functional. Summed up: (§1)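 Ovariectomized rats were given 17β-estradiol together with the test compound. Vaginal smears were taken 32 h later; rats with cornified epithelial cells in the smear were scored as in estrus. The 32 h time point was chosen from smears taken at 0, 8, 24, 32, 48, 56 and 72 h. Read-out: percentage of rats in estrus, and its inhibition.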

Assay [2] is filed under the species Rattus norvegicus. The experiment in a line: Affinity constant was measured by inhibition of estrus in ovariectomized rats treated with 17-beta-estradiol at a dose of 5 mg. The class given is functional, organism-based.
The species entered for assay [3] is Rattus norvegicus. Nature of the assay: Antiestrogenic potency was measured by inhibition of estrus in ovariectomized rats treated with 17-beta-estradiol at a dose of 0.5 mg. The class given is functional. Summed up:
as §1

The species entered for assay [4] is Rattus norvegicus. Nature of the assay: Affinity constant was measured by inhibition of estrus in ovariectomized rats treated with 17-beta-estradiol. The class given is functional, organism-based.

Structures are written as SMILES.

The Inhibition is the percentage by which the read-out fell short of the control. Read a low Inhibition as little suppression. The molecule `Oc1ccc2cc3c(ccc4cc(O)ccc43)cc2c1` displayed an Inhibition in assay [1] of 12%. In assay [2], this molecule displayed a Ka of 3e+07 M⁻¹. The molecule `CC(=O)Oc1ccc2c(ccc3c(C)c4cc(OC(C)=O)ccc4c(C)c32)c1` registered an Inhibition in assay [1] of 67%. In the case of `COc1ccc2c(c1)CCC(c1ccccc1)=C2c1ccc(OCCN2CCCC2)cc1` [NAFOXIDINE], the Inhibition in assay [3] is on record as 44%. `C[C@]12CC[C@@H]3c4ccc(O)cc4CC[C@H]3[C@@H]1C[C@@H](O)[C@@H]2O` gave a Ka in assay [4] of 7e+09 M⁻¹. With `Cc1c2cc(O)ccc2cc2c1ccc1cc(O)ccc12`, the Inhibition in assay [1] stood at 22%. Further, the Ka in assay [2] turned out to be 1.8e+09 M⁻¹. In the case of `Cc1c2cc(O)ccc2c(C)c2c1ccc1cc(O)ccc12`, the figures for the Inhibition in assay [1] and in assay [3] were 74% and 44%, respectively. The molecule also returned a Ka in assay [2] of 1.7e+08 M⁻¹. The molecule `Cc1c2ccc(O)cc2cc2ccc3cc(O)ccc3c12` showed an Inhibition in assay [1] of 44%. The molecule further had a Ka in assay [2] of 4.3e+07 M⁻¹.

(Values after ChEMBL document CHEMBL1122026, “Antiestrogenic properties of substituted benz[a]anthracene-3,9-diols” (1982).)
